Assay results from ChEMBL document CHEMBL1629545, “A morpholino oligomer targeting highly conserved internal ribosome entry site sequence is able to inhibit multiple species of picornavirus” (Antimicrob Agents Chemother, 2008).

What was measured:
Assay type in all cases: cell-based
[1] = system: SK-N-MC; assay: Cytotoxicity against human SK-N-MC cell at 10 uM after 24 hrs by MTS assay
[2] = system: HeLa; assay: Cytotoxicity against human HeLa cells at 1 to 10 uM after 24 hrs by MTS assay
Summary of the method: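 HeLa cells at ~80% confluence, uninfected, exposed to 1–100 μM PPMO or water (mock) in serum-free DMEM-F-12 (1:1) for 24 h. MTS reagent was added for 4 h and absorbance read at 492 nm. Viability was expressed as percent of water-treated cells (set to 100%), averaged over 12 wells.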

[3] = system: Vero; assay: Cytotoxicity against African green monkey Vero cells at 10 uM after 24 hrs by MTS assay; conditions: chlorocebus sabaeus

Measured: Activity

Cc1cn([C@H]2CNC[C@@H](COP(=O)(N(C)C)N3C[C@@H](COP(=O)(N(C)C)N4C[C@@H](COP(=O)(N(C)C)N5C[C@@H](COP(=O)(N(C)C)N6C[C@@H](COP(=O)(N(C)C)N7C[C@@H](COP(=O)(N(C)C)N8C[C@@H](COP(=O)(N(C)C)N9C[C@@H](COP(=O)(N(C)C)N%10C[C@@H](COP(=O)(N(C)C)N%11C[C@@H](COP(=O)(N(C)C)N%12C[C@@H](COP(=O)(N(C)C)N%13C[C@@H](COP(=O)(N(C)C)N%14C[C@@H](COP(=O)(N(C)C)N%15C[C@@H](COP(=O)(N(C)C)N%16C[C@@H](COP(=O)(N(C)C)N%17C[C@@H](COP(=O)(N(C)C)N%18C[C@@H](COP(=O)(N(C)C)N%19C[C@@H](COP(=O)(N(C)C)N%20C[C@@H](COP(=O)(N(C)C)N%21C[C@@H](COP(=O)(N(C)C)N%22C[C@@H](COP(=O)(N(C)C)N%23CCN(C(=O)[C@H](CS)NC(=O)[C@H](Cc%24ccccc%24)NC(=O)[C@H](Cc%24ccccc%24)NC(=O)[C@H](CCCNC(=N)N)NC(=O)[C@H](CCCNC(=N)N)NC(=O)[C@H](CCCNC(=N)N)NC(=O)[C@H](CCCNC(=N)N)NC(=O)[C@H](CCCNC(=N)N)NC(=O)[C@H](CCCNC(=N)N)NC(=O)[C@H](CCCNC(=N)N)NC(=O)[C@H](CCCNC(=N)N)NC(=O)[C@@H](N)CCCNC(=N)N)CC%23)O[C@@H](n%23cnc%24c(=O)[nH]c(N)nc%24%23)C%22)O[C@@H](n%22cnc%23c(=O)[nH]c(N)nc%23%22)C%21)O[C@@H](n%21ccc(N)nc%21=O)C%20)O[C@@H](n%20cnc%21c(=O)[nH]c(N)nc%21%20)C%19)O[C@@H](n%19cc(C)c(=O)[nH]c%19=O)C%18)O[C@@H](n%18ccc(N)nc%18=O)C%17)O[C@@H](n%17cc(C)c(=O)[nH]c%17=O)C%16)O[C@@H](n%16cc(C)c(=O)[nH]c%16=O)C%15)O[C@@H](n%15ccc(N)nc%15=O)C%14)O[C@@H](n%14ccc(N)nc%14=O)C%13)O[C@@H](n%13cnc%14c(N)ncnc%14%13)C%12)O[C@@H](n%12cc(C)c(=O)[nH]c%12=O)C%11)O[C@@H](n%11cnc%12c(=O)[nH]c(N)nc%12%11)C%10)O[C@@H](n%10cnc%11c(N)ncnc%11%10)C9)O[C@@H](n9cc(C)c(=O)[nH]c9=O)C8)O[C@@H](n8ccc(N)nc8=O)C7)O[C@@H](n7cnc8c(N)ncnc87)C6)O[C@@H](n6ccc(N)nc6=O)C5)O[C@@H](n5cnc6c(N)ncnc65)C4)O[C@@H](n4cnc5c(=O)[nH]c(N)nc54)C3)O2)c(=O)[nH]c1=O (some centres undefined)
Non-toxic: all assays above

Cc1cn([C@H]2CN(P(=O)(OC[C@@H]3CN(P(=O)(OC[C@@H]4CN(P(=O)(OC[C@@H]5CN(P(=O)(OC[C@@H]6CN(P(=O)(OC[C@@H]7CN(P(=O)(OC[C@@H]8CN(P(=O)(OC[C@@H]9CNC[C@H](n%10cnc%11c(=O)[nH]c(N)nc%11%10)O9)N(C)C)C[C@H](n9cnc%10c(N)ncnc%109)O8)N(C)C)C[C@H](n8cnc9c(=O)[nH]c(N)nc98)O7)N(C)C)C[C@H](n7cnc8c(N)ncnc87)O6)N(C)C)C[C@H](n6ccc(N)nc6=O)O5)N(C)C)C[C@H](n5ccc(N)nc5=O)O4)N(C)C)C[C@H](n4cnc5c(N)ncnc54)O3)N(C)C)C[C@@H](COP(=O)(N(C)C)N3C[C@@H](COP(=O)(N(C)C)N4C[C@@H](COP(=O)(N(C)C)N5C[C@@H](COP(=O)(N(C)C)N6C[C@@H](COP(=O)(N(C)C)N7C[C@@H](COP(=O)(N(C)C)N8C[C@@H](COP(=O)(N(C)C)N9C[C@@H](COP(=O)(N(C)C)N%10C[C@@H](COP(=O)(N(C)C)N%11C[C@@H](COP(=O)(N(C)C)N%12C[C@@H](COP(=O)(N(C)C)N%13C[C@@H](COP(=O)(N(C)C)N%14C[C@@H](COP(=O)(N(C)C)N%15C[C@@H](COP(=O)(N(C)C)N%16CCN(C(=O)[C@H](CS)NC(=O)[C@H](Cc%17ccccc%17)NC(=O)[C@H](Cc%17ccccc%17)NC(=O)[C@H](CCCNC(=N)N)NC(=O)[C@H](CCCNC(=N)N)NC(=O)[C@H](CCCNC(=N)N)NC(=O)[C@H](CCCNC(=N)N)NC(=O)[C@H](CCCNC(=N)N)NC(=O)[C@H](CCCNC(=N)N)NC(=O)[C@H](CCCNC(=N)N)NC(=O)[C@H](CCCNC(=N)N)NC(=O)[C@@H](N)CCCNC(=N)N)CC%16)O[C@@H](n%16ccc(N)nc%16=O)C%15)O[C@@H](n%15cnc%16c(N)ncnc%16%15)C%14)O[C@@H](n%14cnc%15c(N)ncnc%15%14)C%13)O[C@@H](n%13cnc%14c(N)ncnc%14%13)C%12)O[C@@H](n%12cnc%13c(=O)[nH]c(N)nc%13%12)C%11)O[C@@H](n%11cnc%12c(=O)[nH]c(N)nc%12%11)C%10)O[C@@H](n%10cc(C)c(=O)[nH]c%10=O)C9)O[C@@H](n9cnc%10c(N)ncnc%109)C8)O[C@@H](n8ccc(N)nc8=O)C7)O[C@@H](n7cnc8c(N)ncnc87)C6)O[C@@H](n6cc(C)c(=O)[nH]c6=O)C5)O[C@@H](n5cnc6c(N)ncnc65)C4)O[C@@H](n4cnc5c(=O)[nH]c(N)nc54)C3)O2)c(=O)[nH]c1=O (some centres undefined)
Non-toxic: all assays above

Cc1cn([C@H]2CN(P(=O)(OC[C@@H]3CN(P(=O)(OC[C@@H]4CN(P(=O)(OC[C@@H]5CN(P(=O)(OC[C@@H]6CN(P(=O)(OC[C@@H]7CNC[C@H](n8cnc9c(=O)[nH]c(N)nc98)O7)N(C)C)C[C@H](n7ccc(N)nc7=O)O6)N(C)C)C[C@H](n6cnc7c(N)ncnc76)O5)N(C)C)C[C@H](n5cnc6c(N)ncnc65)O4)N(C)C)C[C@H](n4ccc(N)nc4=O)O3)N(C)C)C[C@@H](COP(=O)(N(C)C)N3C[C@@H](COP(=O)(N(C)C)N4C[C@@H](COP(=O)(N(C)C)N5C[C@@H](COP(=O)(N(C)C)N6C[C@@H](COP(=O)(N(C)C)N7C[C@@H](COP(=O)(N(C)C)N8C[C@@H](COP(=O)(N(C)C)N9C[C@@H](COP(=O)(N(C)C)N%10C[C@@H](COP(=O)(N(C)C)N%11C[C@@H](COP(=O)(N(C)C)N%12C[C@@H](COP(=O)(N(C)C)N%13C[C@@H](COP(=O)(N(C)C)N%14C[C@@H](COP(=O)(N(C)C)N%15C[C@@H](COP(=O)(N(C)C)N%16C[C@@H](COP(=O)(N(C)C)N%17C[C@@H](COP(=O)(N(C)C)N%18CCN(C(=O)[C@H](CS)NC(=O)[C@H](Cc%19ccccc%19)NC(=O)[C@H](Cc%19ccccc%19)NC(=O)[C@H](CCCNC(=N)N)NC(=O)[C@H](CCCNC(=N)N)NC(=O)[C@H](CCCNC(=N)N)NC(=O)[C@H](CCCNC(=N)N)NC(=O)[C@H](CCCNC(=N)N)NC(=O)[C@H](CCCNC(=N)N)NC(=O)[C@H](CCCNC(=N)N)NC(=O)[C@H](CCCNC(=N)N)NC(=O)[C@@H](N)CCCNC(=N)N)CC%18)O[C@@H](n%18cnc%19c(=O)[nH]c(N)nc%19%18)C%17)O[C@@H](n%17cc(C)c(=O)[nH]c%17=O)C%16)O[C@@H](n%16ccc(N)nc%16=O)C%15)O[C@@H](n%15cc(C)c(=O)[nH]c%15=O)C%14)O[C@@H](n%14cnc%15c(=O)[nH]c(N)nc%15%14)C%13)O[C@@H](n%13cc(C)c(=O)[nH]c%13=O)C%12)O[C@@H](n%12cc(C)c(=O)[nH]c%12=O)C%11)O[C@@H](n%11cc(C)c(=O)[nH]c%11=O)C%10)O[C@@H](n%10ccc(N)nc%10=O)C9)O[C@@H](n9cnc%10c(=O)[nH]c(N)nc%109)C8)O[C@@H](n8cc(C)c(=O)[nH]c8=O)C7)O[C@@H](n7cc(C)c(=O)[nH]c7=O)C6)O[C@@H](n6cc(C)c(=O)[nH]c6=O)C5)O[C@@H](n5cc(C)c(=O)[nH]c5=O)C4)O[C@@H](n4ccc(N)nc4=O)C3)O2)c(=O)[nH]c1=O (some centres undefined)
Non-toxic: all assays above
